Assay results of several laboratories.
Protocols differ between the studies behind these lines.
Target: Casein kinase I isoform gamma-3 (CSNK1G3, Homo sapiens, UniProt Q9Y6M4)

Cc1cc(O)c(-c2ccc([C@@H](C)CN(C)C)cc2)c2c1[nH]c(=O)c1sccc12 — inhibition (enzyme activity; inhibitor; 0.1 µM): -4.11%
CO[C@@H]1[C@H](N(C)C(=O)c2ccccc2)C[C@H]2O[C@]1(C)n1c3ccccc3c3c4c(c5c6ccccc6n2c5c31)C(=O)NC4 — inhibition (enzyme activity; inhibitor; 1 µM): 0%
COc1ccc2[nH]c3c4[nH]c5ccc(OC)cc5c4c4c(c3c2c1)C(=O)NC4=O — remaining binding (binding; 1 µM): 100%
N#Cc1ccc2nc(Nc3ccc(N4CCOCC4)c(Cl)c3)[nH]c2c1 — ΔTm (thermal stability; DSF; 30 µM): 3.3 °C
C1=C/COCc2cc(ccc2OCCN2CCCC2)Nc2nccc(n2)-c2cccc(c2)COC/1 — remaining signal (cell-free assay; 0.1 µM): 100%
C=CC(=O)N1CCC([C@@H]2CCNc3c(C(N)=O)c(-c4ccc(Oc5ccccc5)cc4)nn32)CC1 — inhibition (enzyme activity; inhibitor; 1 µM): 0%
Cc1ccc(NC(=O)c2ccnc(C(F)(F)F)c2)cc1-c1cc(OCCO)nc(N2CCOCC2)c1 — remaining binding (binding; 1 µM): 100%
CCCCC(=O)Nc1ccc(-c2ccc3ncn(CCC)c(=O)c3c2)cn1 — remaining binding (binding; competition with immobilised ligand; 0.5 µM): 85%
